UBC13 inh: inhibitors of human UBC13 polyubiquitin chain formation. P61088. TR-FRET. inhibition, % at 20 µM. 330,000 compounds, 0.47% hits; in the data active = inhibition above about 45%, passing the limit was not always enough
Target sequence (P61088 whole entry, looked up): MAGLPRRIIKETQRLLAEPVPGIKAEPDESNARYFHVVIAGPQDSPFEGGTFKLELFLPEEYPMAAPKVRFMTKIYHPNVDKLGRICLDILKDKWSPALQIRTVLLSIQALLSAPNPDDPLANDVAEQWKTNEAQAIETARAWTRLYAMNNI
SENP7 inh: SENP7 protease inhibition | inhibition, % at 5 µM | 330,000 compounds, 1.5% hits | Q9BQF6 | recombinant SENP7, Z-RLRGG-aminoluciferin luminescence, 40 min;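 active = inhibition above about 50% at the single test dose, limit read from the data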
Apaf-1 inh: inhibitors of human Apaf-1 apoptosome | 330,000 compounds, 0.71% hits | inhibition, % at 20 µM | AID 489030 | reconstituted apoptosome caspase-3 activity, DEVD-Rh110 fluorescence; active = inhibition of at least 40% at 20 µM
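Material: reconstituted apoptosome with Apaf-1, cytochrome c, caspase-9, procaspase-3, dATP. Technique: Rh110 fluorescence intensity. Buffer or medium: pH 7.5 Hepes buffer with CHAPS, BSA, DTT. Times: 30 min plus 50 min, RT.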
SENP8 block-1: blocks the human protease SENP8; Q96LD8; AID 2540; purified SENP8, Z-RLRGG-aminoluciferin cleavage, luminescence; 330,000 compounds, 1.2% hits; inhibition, % at 10 µM; in the data active = inhibition above about 50%
SENP6 inh: inhibitors of human SENP6 protease; 330,000 compounds, 1.8% hits; Q9GZR1; inhibition, % at 10 µM; Recombinant SENP6 catalytic domain, aminoluciferin luminescence; AID 2599;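 active = inhibition above about 50% at the single tested dose, limit read from the data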
Target sequence (Q9GZR1 628-1112 limits assumed): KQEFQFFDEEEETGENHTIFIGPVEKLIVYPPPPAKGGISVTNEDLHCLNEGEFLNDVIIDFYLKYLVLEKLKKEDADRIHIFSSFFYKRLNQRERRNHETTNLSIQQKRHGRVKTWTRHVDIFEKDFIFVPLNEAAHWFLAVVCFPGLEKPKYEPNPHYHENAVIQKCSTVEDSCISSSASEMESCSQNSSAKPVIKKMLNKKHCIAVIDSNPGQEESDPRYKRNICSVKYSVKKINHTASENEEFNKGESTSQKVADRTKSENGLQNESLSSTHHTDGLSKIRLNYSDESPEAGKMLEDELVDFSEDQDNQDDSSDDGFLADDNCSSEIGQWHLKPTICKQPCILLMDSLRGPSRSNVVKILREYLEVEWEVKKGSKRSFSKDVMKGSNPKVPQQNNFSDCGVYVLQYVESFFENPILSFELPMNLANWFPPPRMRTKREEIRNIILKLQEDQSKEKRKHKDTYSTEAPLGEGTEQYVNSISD
SENP8 block-2: blocks human SENP8 cleavage of Nedd8 substrate; inhibition, % at 20 µM; Q96LD8; 360,000 compounds, 0.64% hits; recombinant SENP8, Nedd8 substrate fluorescence; in the data active = inhibition mostly above about 40%, no sharp cut-off; inactive = mostly below about 27%
SENP8 confirm: human SENP8 inhibition, confirmed | shares compounds with SENP7 inh | Recombinant SENP8, Z-RLRGG-aminoluciferin luminescence, 60 min | inhibition, % at 12.5 µM | 6,200 compounds, 40% hits;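 active = mean inhibition across replicates above about 50%, limit read from the data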
SENP6 confirm: confirmation of human SENP6 protease inhibitors | shares compounds with SENP7 inh | recombinant SENP6, Z-RLRGG-aminoluciferin luminescence | inhibition, % at 12.5 µM | 6,200 compounds, 58% hits
SENP7 confirm: confirmation of human SENP7 protease inhibitors. 6,200 compounds, 69% hits. shares compounds with SENP7 inh. recombinant SENP7, Z-RLRGG-aminoluciferin luminescence, 40 min. inhibition, % at 12.5 µM. AID 488917
Casp3 SENP sel: selectivity test for SENP inhibitors: human caspase-3 inhibition | 6,200 compounds, 60% hits | inhibition, % at 12.5 µM | purified caspase-3, Z-DEVD-aminoluciferin luminescence, 60 min | shares compounds with SENP7 inh;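 active = mean inhibition above about 50%, limit read from the data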
Luc interf: luminescence interference (SENP counter-screen). shares compounds with SENP7 inh. Pre-incubated SENP8/Z-RLRGG-aminoluciferin, luciferase luminescence interference. inhibition, % at 12.5 µM. 6,200 compounds, 39% hits. AID 488919;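 active = mean inhibition above about 50% when retested at one dose, limit read from the data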
Large screens that a line does not name were inactive (follow-up assays come after a bar, where shown). In the library only some 3.1% were active in any assay of this set; here they are far more common.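 Rule for the calls, unless noted: active = mean inhibition above about 50% in the one-dose retest (limit read from the data); inactive = the rest.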

CCOc1cc(C2NN=C(c3ccccc3)S2)ccc1OCc1ccc(F)cc1 (stereo not drawn)	SENP8 block-1 50, SENP6 inh 83 | SENP8 confirm inactive | SENP6 confirm 72 | SENP7 confirm 94 | Casp3 SENP sel 75 | Luc interf 70
Cc1cc(C(=O)Nc2ccc([N+](=O)[O-])cn2)cs1	SENP7 inh 50.6, SENP6 inh 51.2 | SENP8 confirm inactive | SENP6 confirm inactive | SENP7 confirm 76.8 | Casp3 SENP sel 74.8 | Luc interf inactive
CCOC(=O)CN1N=C(/C=C/c2ccc(C)cc2)CCC1=O	none
COc1ccc(Cl)cc1NC(=O)Nc1ccccc1SC	none
Clc1ccc(-n2nnc(-c3cccnc3Cl)n2)cc1Cl	SENP7 inh 57 | SENP8 confirm inactive | SENP6 confirm inactive | SENP7 confirm inactive | Casp3 SENP sel inactive | Luc interf inactive
Cc1sc(NC(=O)/C=C/c2ccco2)c(C(=O)O)c1C	SENP6 inh 73 | SENP8 confirm 72 | SENP6 confirm 69 | SENP7 confirm 88 | Casp3 SENP sel 85 | Luc interf inactive
COc1cc(/C=C(/C#N)c2nc3ccccc3c(=O)[nH]2)ccc1O	SENP7 inh 87, SENP8 block-1 84, SENP6 inh 94 | SENP8 confirm inactive | SENP6 confirm inactive | SENP7 confirm inactive | Casp3 SENP sel 62 | Luc interf inactive
Cn1c(=O)c2cc(NC(=O)CCc3ccc4c(c3)OCO4)ccc2n1Cc1ccc(F)cc1	none (no result: UBC13 inh, SENP7 inh, Apaf-1 inh, SENP8 block-1, SENP6 inh)
CCOC(=O)COc1ccc(-c2nnc(-c3ccccc3)o2)cc1	SENP7 inh 74, SENP6 inh 79 | SENP8 confirm inactive | SENP6 confirm inactive | SENP7 confirm 68 | Casp3 SENP sel 72 | Luc interf inactive
O=C(NC1CCCC1)C1C(c2ccc(C(F)(F)F)cc2)=Nc2ccccc2N1C(=O)c1cc2ccccc2[nH]1 (stereo not drawn)	none (no result: UBC13 inh, SENP7 inh, Apaf-1 inh, SENP8 block-1, SENP6 inh)
Cc1cc(Br)cn2c(Cc3ccsc3)c(-c3ccc(F)cc3)nc12	none (no result: UBC13 inh, SENP7 inh, Apaf-1 inh, SENP8 block-1, SENP6 inh)
O=C(Nc1ccc(N2CCCCC2)cc1)c1ccc(F)cc1F	SENP7 inh 80, SENP8 block-1 77, SENP6 inh 88 | SENP8 confirm inactive | SENP6 confirm 77 | SENP7 confirm 88 | Casp3 SENP sel 84 | Luc interf inactive
COc1ccc(S(=O)(=O)N2CCN(CC(=O)NC(C)c3cccs3)CC2)cc1 (stereo not drawn)	none (no result: UBC13 inh, SENP7 inh, Apaf-1 inh, SENP8 block-1, SENP6 inh)
O=C(O)c1ccc(C(S(=O)(=O)c2ccccc2)S(=O)(=O)c2ccccc2)cc1	none (no result: UBC13 inh, SENP7 inh, Apaf-1 inh, SENP8 block-1, SENP6 inh)
Cc1cnc(C)c(Nc2nc(C(N)Cc3ccc(Cl)cc3)cs2)n1 (stereo not drawn)	none (no result: UBC13 inh, SENP7 inh, Apaf-1 inh, SENP8 block-1, SENP6 inh)
Cc1ccc(C=C2SC(=S)N(CCCC(=O)Nc3cccc(C(=O)O)c3)C2=O)cc1	none (no result: UBC13 inh, SENP7 inh, Apaf-1 inh, SENP8 block-1, SENP6 inh)
Oc1c(Br)cc(Br)cc1/C=N/Nc1ccc(Cl)nn1	none (no result: UBC13 inh, SENP7 inh, Apaf-1 inh, SENP8 block-1, SENP6 inh)
Cc1ccc2nc(N(CCCN(C)C)C(=O)c3ccc(S(=O)(=O)N(C)C)cc3)sc2c1	none
COc1ccc(/C=N/Nc2ccc(C(=O)O)cc2)cc1OC	SENP7 inh 86, SENP8 block-1 82, SENP6 inh 95 | SENP8 confirm 89 | SENP6 confirm 88 | SENP7 confirm 99 | Casp3 SENP sel 90 | Luc interf 83
O=C(NCc1ccccn1)C1CCN(C2CCN(Cc3cccc(F)c3)CC2)CC1	none (no result: UBC13 inh, SENP7 inh, Apaf-1 inh, SENP8 block-1, SENP6 inh)
COc1ccc(/C=C2/CCc3ccccc3C2=O)cc1OC	SENP6 inh 59 | SENP8 confirm 65 | SENP6 confirm 63 | SENP7 confirm 60 | Casp3 SENP sel inactive | Luc interf inactive
COCCCNC(=O)COC(=O)c1ccc(-c2nc3ccccc3s2)s1	SENP7 inh 86, SENP8 block-1 82, SENP6 inh 86 | SENP8 confirm 61 | SENP6 confirm 66 | SENP7 confirm 91 | Casp3 SENP sel 78 | Luc interf 59
Cc1csc(NC(=O)c2cc3ccccc3o2)n1	SENP7 inh 90, SENP8 block-1 79, SENP6 inh 85 | SENP8 confirm 86 | SENP6 confirm 82 | SENP7 confirm 97 | Casp3 SENP sel 90 | Luc interf 86
O=C(Nc1nc2ccc(S(=O)(=O)N3CCCC3)cc2s1)c1ccccn1	none
COc1ccc(N2CCN(CCCNC(=O)CCC(=O)N3CCOc4ccc(Cl)cc43)CC2)cc1	none
Cc1cccc(C(=O)Nc2ccc3ccccc3c2)c1	SENP7 inh 75, SENP8 block-1 73, SENP6 inh 83 | SENP8 confirm 74 | SENP6 confirm 76 | SENP7 confirm 94 | Casp3 SENP sel 58 | Luc interf inactive
Cc1ccc(S(=O)(=O)Oc2cccc(/C=N/Nc3ccc(C(=O)O)cc3)c2)cc1	SENP7 inh 62, SENP8 block-1 88 | SENP8 confirm inactive | SENP6 confirm 96 | SENP7 confirm 101 | Casp3 SENP sel inactive | Luc interf 90
CC1CCCC(C)N1C(=O)COC(=O)CNS(=O)(=O)c1ccc2ccccc2c1 (stereo not drawn)	none (no result: UBC13 inh, SENP7 inh, Apaf-1 inh, SENP8 block-1, SENP6 inh)
Cc1cc(C(C)(C)C)ccc1OCCCCN1CCCC1	none
O=C(Nc1c[nH]c(=O)[nH]c1=O)c1cccc(F)c1	SENP8 block-1 62 | SENP8 confirm inactive | SENP6 confirm inactive | SENP7 confirm inactive | Casp3 SENP sel inactive | Luc interf inactive
O=C(/C=C/c1ccc2c(c1)OCO2)Nc1cccnc1	SENP7 inh 85.2, SENP8 block-1 77.3, SENP6 inh 84.2 | SENP8 confirm inactive | SENP6 confirm 79.9 | SENP7 confirm 96.9 | Casp3 SENP sel 89.3 | Luc interf 75.9
C#CCOCCOCCOCCNc1nc(N2CCN(C(=O)[C@H]([C@@H](C)O)n3cc(CCCCN)nn3)CC2)nc(N2CCN(C(=O)[C@H](CCCCN)n3cc(CCCC)nn3)CC2)n1	none
O=C(Cc1ccccc1)Nc1ccc(N2CCCCC2)cc1	SENP7 inh 64, SENP8 block-1 54 | SENP8 confirm inactive | SENP6 confirm inactive | SENP7 confirm 77 | Casp3 SENP sel 73 | Luc interf inactive
O=C(Nc1ccc(Cl)cn1)c1ccccc1F	SENP7 inh 80, SENP8 block-1 64, SENP6 inh 82 | SENP8 confirm inactive | SENP6 confirm 71 | SENP7 confirm 93 | Casp3 SENP sel 85 | Luc interf inactive
CCOc1ccc(N(C(C)C(=O)Nc2ccc(OC)cc2)S(C)(=O)=O)cc1 (stereo not drawn)	SENP7 inh 70.6 | SENP8 confirm inactive | SENP6 confirm inactive | SENP7 confirm inactive | Casp3 SENP sel inactive | Luc interf inactive
COc1ccc(-c2nc(NC(=O)c3ccccc3)sc2-c2ccc([N+](=O)[O-])cc2)cc1	none

Screens as filed in PubChem.
